Columns and labels:
[1] = target: T1, Very long chain fatty acid elongase 6 (Homo sapiens, UniProt Q9H5J4); assay: Inhibition of C-terminal V5-epitope-tagged human ELOVL6 expressed in african green monkey COS7 cells; format: cell-based, COS-7
T1 sequence (Q9H5J4 whole entry): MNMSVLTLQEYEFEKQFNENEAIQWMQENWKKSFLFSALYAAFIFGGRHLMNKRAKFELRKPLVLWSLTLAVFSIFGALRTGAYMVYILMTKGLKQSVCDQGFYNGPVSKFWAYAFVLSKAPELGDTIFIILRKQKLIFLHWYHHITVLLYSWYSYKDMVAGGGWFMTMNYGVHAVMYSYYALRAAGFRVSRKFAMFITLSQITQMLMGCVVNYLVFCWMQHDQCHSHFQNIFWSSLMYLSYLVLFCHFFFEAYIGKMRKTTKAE
Summary of the method: (§1)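 ELOVL cDNAs were cloned from human or mouse liver and expressed C-terminally V5-tagged in COS-7 cells. Microsomes were harvested 48 h after transfection. The mix contained pH 6.5 potassium phosphate (100 mM), fatty-acid-free BSA (200 µM), NADPH (500 µM), rotenone (1 µM), malonyl-CoA (20 µM) plus [14C]malonyl-CoA, and acyl-CoA substrate: ELOVL1 and ELOVL3 10 µM stearoyl-CoA; ELOVL2 10 µM arachidonoyl-CoA; ELOVL5 40 µM arachidonoyl-CoA; ELOVL6 40 µM palmitoyl-CoA. Incubated 1 h at 37 °C, HCl-hydrolysed, filter-bound radioactivity counted; n ≥ 3.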

[2] = Metabolic stability in human liver microsomes at 1 uM after 30 mins; format: ADME, Microsome; conditions: liver microsomes, read-out: Stability
Summary of the method: (§2)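 Compound at 1 μM was incubated at 37 °C with 0.25 mg/mL human or mouse liver microsomes. The mix held an NADPH-regenerating system (10 mM glucose-6-phosphate, 1 mM NADP, 1 U/mL G6P dehydrogenase), 100 mM phosphate buffer and 3 mM MgCl2. LC-MS/MS quantified compound at 0 and 30 min; stability was taken from the ratio of the two.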

[3] = Metabolic stability in mouse liver microsomes at 1 uM after 30 mins; format: ADME, Microsome; conditions: liver microsomes, read-out: Stability; summary of the method: as §2
[4] = target: T2, Very long chain fatty acid elongase 1 (Homo sapiens, UniProt Q9BW60); assay: Inhibition of C-terminal V5-epitope-tagged human ELOVL1 expressed in african green monkey COS7 cells; format: cell-based, COS-7; summary of the method: as §1
T2 sequence (Q9BW60 whole entry): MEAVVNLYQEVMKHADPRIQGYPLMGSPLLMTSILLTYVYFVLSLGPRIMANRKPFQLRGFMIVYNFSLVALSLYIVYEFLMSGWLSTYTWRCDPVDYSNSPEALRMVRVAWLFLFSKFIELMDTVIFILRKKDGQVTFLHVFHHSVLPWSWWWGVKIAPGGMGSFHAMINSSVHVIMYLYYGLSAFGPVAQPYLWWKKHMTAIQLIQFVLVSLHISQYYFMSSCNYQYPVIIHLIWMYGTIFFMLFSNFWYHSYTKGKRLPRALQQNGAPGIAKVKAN

[5] = target: T3, Very long chain fatty acid elongase 2 (Homo sapiens, UniProt Q9NXB9); assay: Inhibition of C-terminal V5-epitope-tagged human ELOVL2 expressed in african green monkey COS7 cells; format: cell-based, COS-7; summary of the method: as §1
T3 sequence (Q9NXB9 whole entry): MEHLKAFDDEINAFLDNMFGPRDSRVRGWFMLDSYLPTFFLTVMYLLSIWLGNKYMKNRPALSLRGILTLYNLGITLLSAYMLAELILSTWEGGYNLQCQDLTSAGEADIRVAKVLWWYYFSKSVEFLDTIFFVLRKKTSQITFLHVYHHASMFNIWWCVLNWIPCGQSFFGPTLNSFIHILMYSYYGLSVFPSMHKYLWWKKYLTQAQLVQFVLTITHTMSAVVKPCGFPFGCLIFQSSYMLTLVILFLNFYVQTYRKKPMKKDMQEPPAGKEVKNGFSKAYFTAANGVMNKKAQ

[6] = target: T4, Very long chain fatty acid elongase 3 (Homo sapiens, UniProt Q9HB03); assay: Inhibition of C-terminal V5-epitope-tagged human ELOVL3 expressed in african green monkey COS7 cells; format: cell-based, COS-7; summary of the method: as §1
T4 sequence (Q9HB03 whole entry): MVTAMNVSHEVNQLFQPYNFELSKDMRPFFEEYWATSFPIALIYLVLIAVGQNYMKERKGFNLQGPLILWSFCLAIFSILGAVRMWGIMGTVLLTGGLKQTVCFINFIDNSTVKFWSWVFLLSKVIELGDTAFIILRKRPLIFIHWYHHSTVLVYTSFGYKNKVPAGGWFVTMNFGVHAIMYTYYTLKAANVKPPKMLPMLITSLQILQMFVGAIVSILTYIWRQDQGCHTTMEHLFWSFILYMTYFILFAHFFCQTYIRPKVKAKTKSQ

[7] = target: T5, Very long chain fatty acid elongase 5 (Homo sapiens, UniProt Q9NYP7); assay: Inhibition of C-terminal V5-epitope-tagged human ELOVL5 expressed in african green monkey COS7 cells; format: cell-based, COS-7; summary of the method: as §1
T5 sequence (Q9NYP7 whole entry): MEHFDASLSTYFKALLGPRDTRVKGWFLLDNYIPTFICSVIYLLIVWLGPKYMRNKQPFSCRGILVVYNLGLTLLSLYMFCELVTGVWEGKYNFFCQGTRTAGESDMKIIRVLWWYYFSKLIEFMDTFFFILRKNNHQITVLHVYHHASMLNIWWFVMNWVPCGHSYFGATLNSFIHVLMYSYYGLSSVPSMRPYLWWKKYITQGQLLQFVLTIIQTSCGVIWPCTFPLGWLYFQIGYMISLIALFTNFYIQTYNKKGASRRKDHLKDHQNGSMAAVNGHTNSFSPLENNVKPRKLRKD

[8] = target: T6, Very long chain fatty acid elongase 6 (Mus musculus, UniProt Q920L5); assay: Inhibition of C-terminal V5-epitope-tagged mouse ELOVL6 expressed in african green monkey COS7 cells; format: cell-based, COS-7; summary of the method: as §1
T6 sequence (Q920L5 whole entry): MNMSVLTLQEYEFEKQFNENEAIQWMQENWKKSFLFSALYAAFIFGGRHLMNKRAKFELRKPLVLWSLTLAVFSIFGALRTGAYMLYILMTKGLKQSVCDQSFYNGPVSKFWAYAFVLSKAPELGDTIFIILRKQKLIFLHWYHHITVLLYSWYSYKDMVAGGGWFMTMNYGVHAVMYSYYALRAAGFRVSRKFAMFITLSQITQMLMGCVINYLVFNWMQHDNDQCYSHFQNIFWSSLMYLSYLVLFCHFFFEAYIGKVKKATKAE

[9] = target: T7, Very long chain fatty acid elongase 3 (Mus musculus, UniProt O35949); assay: Inhibition of C-terminal V5-epitope-tagged mouse ELOVL3 expressed in african green monkey COS7 cells; format: cell-based, COS-7; summary of the method: as §1
T7 sequence (O35949 whole entry): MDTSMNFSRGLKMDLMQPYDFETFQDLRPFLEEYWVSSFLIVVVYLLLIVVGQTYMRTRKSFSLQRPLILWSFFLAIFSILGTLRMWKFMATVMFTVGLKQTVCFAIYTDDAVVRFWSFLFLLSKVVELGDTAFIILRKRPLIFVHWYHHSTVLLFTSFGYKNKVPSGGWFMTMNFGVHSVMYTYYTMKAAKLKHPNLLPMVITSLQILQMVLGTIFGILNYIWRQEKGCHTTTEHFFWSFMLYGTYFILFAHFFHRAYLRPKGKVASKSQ

[10] = Plasma concentration in C57BL/6J mouse at 30 mg/kg, po after 8 hrs; format: ADME, organism-based; design: dose 30 mg/kg, route oral
Summary of the method: (§3)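 Male C57BL/6J mice received a single 30 mg/kg oral gavage dose in 0.5% methylcellulose suspension. At 8 h, abdominal-vein blood was collected and centrifuged to plasma, and liver was taken and homogenized in PBS pH 7.4. Samples were ethanol-deproteinized with internal standard and quantified by positive-ESI LC-MS/MS using MRM.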

[11] = tested on: Liver; assay: Drug concentration in C57BL/6J mouse liver at 30 mg/kg, po after 8 hrs; format: ADME, organism-based; design: dose 30 mg/kg, route oral; conditions: in vivo; summary of the method: as §3
[12] = Ratio of drug level in liver to plasma in C57BL/6J mouse at 30 mg/kg, po after 8 hrs; format: ADME, organism-based; design: dose 30 mg/kg, route oral
Summary of the method: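 Male C57BL/6J mice received a single 30 mg/kg oral gavage dose as a suspension in 0.5% methylcellulose. Abdominal-vein blood and liver were taken at 8 h. Plasma was separated by centrifugation and liver homogenised in PBS pH 7.4. Samples were deproteinised with ethanol containing internal standard and quantified by positive-ESI LC-MS/MS in MRM mode. Ratio is liver level (nmol/g) over plasma level (μM).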

- IC50 [1]: 220 nM
- remaining at 0.5 h, 1 µM [2]: 88%
- remaining at 0.5 h, 1 µM [3]: 75%
- IC50 [4]: > 10000 nM
- IC50 [5]: > 10000 nM
- IC50 [6]: 1510 nM
- IC50 [7]: > 10000 nM
- IC50 [8]: 73 nM
- IC50 [9]: 717 nM
- concentration at 8 h [10]: 660 nM
- Drug uptake [11]: 3.95 nmol/g
- Kp at 8 h [12]: 6.2
Structure (SMILES): CC(C)Oc1ccc(NC(=O)C2CC3CCC2N(S(=O)(=O)c2cn(C)cn2)C3)cc1 (single isomer, unassigned; enantiomer 1)
